Laboratory results from PubChem BioAssay AID489031 (Sanford-Burnham Center for Chemical Genomics, 2010).
Screen size: about 330,000 compounds; about 1,000 (0.3%) were called active. Shown is part of a subset that was picked to be rich in actives. Values without a mark were called inactive.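 How the source made its calls: active means activity change at or below -40% at 20 µM; inactive means the rest.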

These compounds were tested against Apoptotic protease-activating factor 1 (Homo sapiens) (UniProt O14727) (assay: activators of human Apaf-1 apoptosome, primary screen, biochemical, DEVD-Rh110 fluorescence, uHTS (AID 489031)). Conditions: Apaf-1 apoptosome caspase-3 activation, at 20 µM, stronger effect = lower value.
How it was run: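 Assay system – biochemical Apaf-1 apoptosome reconstitution · Medium – 20 mM HEPES buffer, pH 7.5, containing CHAPS and BSA · Incubation – 30 min preincubation, 50 min reaction, room temperature · Measured by – Caspase-3-released Rh110 fluorescence, 540 nm emission, 480 nm excitation · Read-out – Caspase-3 cleavage activity downstream of Apaf-1 activation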

Chain of Apoptotic protease-activating factor 1 (Homo sapiens) (O14727 whole entry, looked up): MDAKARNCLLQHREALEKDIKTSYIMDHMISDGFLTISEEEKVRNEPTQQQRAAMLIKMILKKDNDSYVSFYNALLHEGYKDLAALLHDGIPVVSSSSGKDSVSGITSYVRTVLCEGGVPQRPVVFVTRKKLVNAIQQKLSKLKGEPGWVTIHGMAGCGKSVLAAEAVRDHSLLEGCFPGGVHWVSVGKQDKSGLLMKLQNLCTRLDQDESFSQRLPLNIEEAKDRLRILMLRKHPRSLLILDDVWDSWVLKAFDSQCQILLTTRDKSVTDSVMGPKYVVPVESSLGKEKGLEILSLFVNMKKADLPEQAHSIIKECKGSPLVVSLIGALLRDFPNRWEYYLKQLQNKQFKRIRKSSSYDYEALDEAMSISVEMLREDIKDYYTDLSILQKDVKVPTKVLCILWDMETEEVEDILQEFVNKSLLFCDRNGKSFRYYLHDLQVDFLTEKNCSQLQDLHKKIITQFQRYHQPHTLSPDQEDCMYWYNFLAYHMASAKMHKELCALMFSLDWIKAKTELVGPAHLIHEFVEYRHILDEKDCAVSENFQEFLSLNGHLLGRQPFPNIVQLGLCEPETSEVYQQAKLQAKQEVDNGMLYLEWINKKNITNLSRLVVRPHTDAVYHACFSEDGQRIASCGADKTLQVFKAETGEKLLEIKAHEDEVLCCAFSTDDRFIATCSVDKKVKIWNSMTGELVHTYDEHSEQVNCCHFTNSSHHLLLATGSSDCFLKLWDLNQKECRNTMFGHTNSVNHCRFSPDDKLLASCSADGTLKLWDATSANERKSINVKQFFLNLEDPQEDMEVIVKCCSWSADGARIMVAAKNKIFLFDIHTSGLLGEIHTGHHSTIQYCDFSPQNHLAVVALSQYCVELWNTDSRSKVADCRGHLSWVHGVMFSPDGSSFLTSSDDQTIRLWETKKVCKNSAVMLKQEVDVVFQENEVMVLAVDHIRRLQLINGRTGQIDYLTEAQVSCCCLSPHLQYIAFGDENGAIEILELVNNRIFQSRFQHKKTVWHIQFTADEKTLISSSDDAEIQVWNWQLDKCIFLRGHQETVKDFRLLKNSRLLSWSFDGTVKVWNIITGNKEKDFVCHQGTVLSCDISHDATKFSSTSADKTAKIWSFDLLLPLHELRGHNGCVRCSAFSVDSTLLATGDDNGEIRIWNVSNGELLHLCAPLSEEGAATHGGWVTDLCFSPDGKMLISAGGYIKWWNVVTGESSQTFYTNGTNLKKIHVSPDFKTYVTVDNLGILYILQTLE

Structure (SMILES)	activity change, negative = activation
CCCC[C@@H]1CN=C(N)N1CCc1cc(C(F)(F)F)cc(C(F)(F)F)c1	52.3%
O=C(Nc1cccc(C(F)(F)F)c1)c1cnccn1	-50.6% (active)
COC(=O)C(C)N(C#N)c1nc(C)nc(C)n1 (stereo not drawn)	-363% (active)
CCOc1c(Br)cc(/C=C2\C(=O)N(CCC#N)N=C2C)cc1OC	75.9%
CCN(CC(=O)NCc1cccs1)C(=O)c1cccc(S(=O)(=O)Nc2ccccc2OC)c1	60.2%
CC(C)c1ccccc1OCC(O)CN(CC(O)COc1cccc2ccccc12)C(C)C (stereo not drawn)	57.3%
O=C(CSc1nc2ccccc2c(=O)[nH]1)Nc1nc(-c2ccc(Br)cc2)cs1	-74% (active)
O=C(Nc1ccccc1F)c1ccccc1-c1ccccc1	-42.2% (active)
COc1cccc(C(=O)Nc2ccc(N3CCCC3)cc2)c1	-89.7% (active)
COc1ccc(S(=O)(=O)N2CCCCC2)cc1NC(=O)c1cc([N+](=O)[O-])ccc1N1CCOCC1	-42.8% (active)
CCOC(=O)C1CCN(C(=O)c2cccc(S(=O)(=O)N(CC)c3ccccc3)c2)CC1	45.2%
c1ccc(C[C@H]2CNCCN2CCC23CC4CC(CC(C4)C2)C3)cc1	47.5%
C#C[C@]1(O)CC[C@H]2[C@@H]3CCC4=CC(=O)CC[C@@H]4[C@H]3CC[C@@]21CC	1.24%
CN(C)S(=O)(=O)c1ccc2oc(SCC(=O)Nc3ccccc3F)nc2c1	61.1%
Clc1ccccc1CSc1nnc(-c2ccco2)c(-c2ccco2)n1	49.9%
Cc1c(-c2nn(C)c(=O)c3ccccc23)oc2ccc(F)cc2c1=O	82%
Cc1ccc(S(=O)(=O)c2c(N)n(C)c3nc4ccccc4nc23)cc1	-405% (active)
CCN1C(=NCc2ccc(OC)cc2)N[C@@H](CCc2ccccc2)[C@H](C(=O)NCc2ccc(OC)cc2)[C@H]1C	40.4%
COc1ccccc1C1C(C#N)=C(N)Oc2c1c(-c1ccccc1)nn2-c1ccccc1 (stereo not drawn)	42.2%
O=C(O)c1cc(Cl)c(Cl)cc1C(=O)Nc1cccc2ncccc12	80.4%
O=c1[nH]c2c(c(=O)n1Cc1ccccc1)CCC2	-300% (active)
CCCCCCc1cc2cc(-c3nnc(-c4ccccc4)o3)c(=O)oc2cc1O	67.8%
COc1ccc(C2c3ccc(O)cc3Oc3ncn(CCCO)c(=N)c32)cc1OC (stereo not drawn)	-43.4% (active)
COc1ccc2sc(-c3ccccc3OC)c(-c3ccc(OCCN4CCCC4)cc3)c2c1	73.4%
COc1cc(C(=O)NCc2nnc(SCC(=O)Nc3nc4ccc(C)cc4s3)o2)cc(OC)c1OC	-87.4% (active)
COc1ccccc1OCC(=O)Nc1c2c(nn1-c1ccc(F)cc1)CS(=O)(=O)C2	-88% (active)
CN(C)CCCN(C(=O)c1ccc(S(=O)(=O)N2CCCCCC2)cc1)c1nc2ccc(Br)cc2s1	60.4%

Structure (SMILES)	activity change, negative = activation
O=C1NNC(c2ccccc2)=N/C1=C\c1ccc(Cl)cc1	50.6%
NC(N)=N/N=C/c1ccc(OCc2ccc(Cl)cc2Cl)cc1	65.5%
Cc1ccc(S(=O)(=O)N2CCN(C(=O)c3ccccc3-c3nc4ccccc4s3)CC2)c(C)c1	40.3%
O=C(CCc1ccccc1)NNC(=O)c1ccc(Br)cc1	-96.1% (active)
c1ccc(CSc2nnc(-c3ccco3)c(-c3ccco3)n2)cc1	49.6%
Brc1ccc(/C=N/N2CCN(C3c4ccccc4-c4ccccc43)CC2)s1	-255% (active)
O=C(CCNS(=O)(=O)c1ccccc1)NCCSc1ccc(Br)cc1	58.6%
CC(C)OCCCNC(=S)N1CCC(C(=O)c2ccc3c(c2)OCCO3)CC1	-164% (active)
O=C(N/N=C\c1cccnc1)c1cc(-c2ccccc2)nc2c(Cl)cccc12	40.1%
COc1ccc(S(=O)(=O)/N=C2\C=C(NS(=O)(=O)c3ccccc3)C(=O)c3ccccc32)cc1	79.2%
Cc1cc(N2CCCC2)ccc1NC(=O)COc1ccc(Cl)cc1	62.2%
COCCn1nnnc1C(c1cc2ccc(OC)cc2[nH]c1=O)N1CCc2ccccc2C1 (stereo not drawn)	56.8%
C#CCOCCOCCOCCNc1nc(N2CCN(C(=O)CCCCCCCCCCNC(=O)[C@H](CCCCN)n3cc(C)nn3)CC2)nc(N2CCN(C(=O)CCCCCCCCCCNC(=O)[C@H](CO)n3cc(CCCSC)nn3)CC2)n1	59.7%
C/C(=N\NC(=O)CNc1cccc2ccccc12)c1ccc(Br)s1	90.2%
COC1=C(N2CCOCC2)C(=O)c2ccccc2C1=O	65.8%
COCCNC(=O)Nc1ccc2nc(-c3ccco3)c(-c3ccco3)nc2c1	64.8%
CCN1C[C@@H]2[C@@H]3C(=O)N(Cc4ccccc4)C(=O)[C@@H]3[C@](Cc3ccccc3)(C(=O)OC)N2C1=NC1CCCCC1	41.2%
Cc1ccc(S(=O)(=O)N2CCOCC2)cc1C(=O)NC(=S)N(Cc1ccccc1)C(C)C	-57.7% (active)
CC(=O)N(C1=C(Cl)C(=O)c2ccccc2C1=O)c1ccc(C(=O)O)cc1	89%
O=c1cc(N2CCCCC2)c(-c2ccccc2)nn1Cc1cccc(F)c1	44%
CN(C)S(=O)(=O)c1ccc(C(=O)NCCN=C2NS(=O)(=O)c3ccccc32)cc1	-486% (active)
CN1CCN(c2ccccc2NC(=O)COc2ccc(C3CCCCC3)cc2)CC1	43.6%
Cc1oc2c(c1C(=O)N1CCOCC1)C(=O)c1ccccc1C2=O	65.9%
Clc1cccc(-c2nc3nc4ccccc4nc3n2Cc2ccco2)c1	-136% (active)
COc1ccc2c(c1)CCNC2Cc1ccc(OC)c(O)c1 (stereo not drawn)	-42.7% (active)
CCc1ccc(CNC(=O)C2CCN(c3nnc(C)c4c(C)n(-c5ccc(C)cc5)nc34)CC2)cc1	42.3%
